Experimental data from the EternaBench riboswitch data.

Test system: MS2 coat protein
Test: apparent Kd, MS2 coat protein; higher = weaker binding; RNA-MaP array; FMN 200 µM where present
How it was run: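 Designs on Illumina sequencing-chip clusters, transcribed by stalled E. coli RNA polymerase, were exposed to SNAP-549-labelled MS2 coat protein in doubling steps from 0.7 or 1.5 nM up to 3 µM, without and then with constant ligand. The buffer held 100 mM Tris-HCl pH 7.5, 80 mM KCl, 4 mM MgCl2, BSA, DTT, yeast tRNA and Tween-20. Apparent Kd values are medians of filtered per-cluster binding-curve fits to green signal normalised to red-channel RNA signal and control-cluster median Fmax.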

[1] = designed as: OFF switch for flavin mononucleotide, no ligand
[2] = ligand present: flavin mononucleotide, designed as: OFF switch for flavin mononucleotide
[3] = designed as: ON switch for flavin mononucleotide, no ligand
[4] = ligand present: flavin mononucleotide, designed as: ON switch for flavin mononucleotide

| Sequence | apparent Kd [1] | apparent Kd [2] | apparent Kd [3] | apparent Kd [4] |
| --- | --- | --- | --- | --- |
| CGGUACUGAGGAUAUACAUGAGGAUCACCCAUGUGUUCCAGCUAGCGUACUGGCAUUUGUAGAAGGCGGUGCUG | 16.8 nM | 48 nM | – | – |
| CGUAACUGCAUAGGAUAUUGAUACAUGAGGAUCACCCAUGUUUUUCGGAUUAUAUAUCUACUUAGCAAGAAGGAUGGAGUUACG | – | – | 7.09 nM | 5.15 nM |
| CGUAAGAUGCAGAAGGUGUUAGCUAGAGCUACGACAUGAGGAUCACCCAUGUACUAGAAACAGUACAAGGAUAUGCAUCUUACG | – | – | 17.3 nM | 6.56 nM |
| CGUACUCAAAGAGUACCAAUACGAACAUGAGGAUCACCCAUGUAGGAUAUGCUACUCAAAGAGUAGCAGAAGGACAUGUGCCUA | 19.3 nM | 73.2 nM | – | – |
| CGUAUUAAACAAGGAUAUCAUUUGUGUACAAGUUUUACAUGAGGAUCACCCAUGUUAAAUGGUUUUGAGAAGGUGUUUAGAUCG | – | – | 35.3 nM | 25.9 nM |
| CGUCAGUGAGGAUAUGGUAUCGUGUACAUGAGGAUCACCCAUGUUUCUUGGGACUAUAUACUAGAAGGCACUGACG | 16 nM | 35.3 nM | – | – |
| CGUCCUUAGUGAGGAUAUCAGAAAAUACGGAAAUGAGAAGGCACAUGAGGAUCACCCAUGUAAAUAACGGCCGGUCUUGGCAGC | 7.96 nM | 21.6 nM | – | – |
| CGUCUAUGCCAGAAGGCAUGUCAAAAGACAUGAGGAUCACCCAUGUAAAUGAGGAUAUGGCAUAGACGAAAAGUGCGAAAGCAC | – | – | 136 nM | 13.6 nM |
| CGUGCGUAUGUGAGGAUAUGCUGGUCCUUGGAUCGGCAGAAGGCACAUGAGGAUCACCCAUGUGGUGUCGUACC | 187 nM | 35.9 nM | – | – |
| CGUGCGUAUGUGAGGAUAUGCUGGUCCUUGGAUCGGCAGAAGGUACAUGAGGAUCACCCAUGUGGUGUCGUUCU | 252 nM | 292 nM | – | – |
| CGUGGCCGAGGAUAUACGGACGUGUCGCCGGGUGUCGUGGGACAUGAGGAUCACCCAUGUAGAAGGUGGUUGUC | 53.5 nM | 39 nM | – | – |
| CGUGUAAACUCAGGAUAUCCUGCGAGCAACGGGUAUUGAGUCUUCACAUGAGGAUCACCCAUGUAGGAGAAGGGAGGUACAAAA | 72.6 nM | 187 nM | – | – |
| CGUGUUUAUGUGAGGAUAUUAUCAAGCUGAUUGUGUAAGAAGGCACAUGAGGAUCACCCAUGUGGCGAUUCCGC | 34.2 nM | 215 nM | – | – |
| CGUUAUGAUAAAGGAUAUAUAAUAGAUAUACAUGAGGAUCACCCAUGUUACAUGGAUUCAAAUUUAUAGAAGGUUAUCCUAUCG | 36 nM | 22.6 nM | – | – |
| CGUUCACAUGAGGAUCACCCAUGUCAGAUUUGGUCAGGAUAUGGUCUGCUUUCGCUAUUUCCAGAAGGGACUUUUG | – | – | 28.6 nM | 24.8 nM |
| CGUUCGUGAGGAUAUUGUGGAAUUGACAUGAGGAUCACCCAUGUGGCCAUUGUCGACUCGCAAGAAGGCAUAGAUU | 54.2 nM | 189 nM | – | – |
| CGUUUAUUUAUGGGAUUAUAUUAUGAGGAUAUCAAUAUUUAUUACAUGAGGAUCACCCAUGUUAAUGAGAAGGCAUAAUUAACG | – | – | 9.53 nM | 6.3 nM |
| CGUUUUUAUGUAGGAUAUGCUUGUGGUAAGAUAGCAGAAGGACAUGAGGAUCACCCAUGUUAAUGAUAGAGAUUUUAUGUGGCG | 37.8 nM | 61.4 nM | – | – |
| CUAAAUCAUGUAGGAUAUGCAUGGCGAAGCUACGCAGAAGGACAUGAGGAUCACCCAUGUCUCUCCGUCUGGGUACAGACGGAG | 18.9 nM | 120 nM | – | – |
| CUAAGUGCCGGAGGAUAUACAUGAGGAUCACCCAUGUCAGUCUGUUUACAUGUAGAAGGCCGGCGAACAAAGGACUUGCCAAGA | 48.1 nM | 298 nM | – | – |
| CUACAUGAGGAUCACCCAUGUGCACGCCAGAUCGGUGUGCGCAGAAGGGCCAUGGAGAAAGCCAGGCAGGAUAUGCAAAGGGCU | – | – | 353 nM | 162 nM |

| Sequence | apparent Kd [1] | apparent Kd [2] | apparent Kd [3] | apparent Kd [4] |
| --- | --- | --- | --- | --- |
| CUACCGCGUGUGAGGAUAUUAUCACGUUACGGCGCUAAGAAGGUACAUGAGGAUCACCCAUGUCUCAACGGGUG | 447 nM | 546 nM | – | – |
| CUACCUUAUGAGAAGGCGAUUAUGAAACAUGAUCGAGGAUAUCAUGUAAACAUGAGGAUCACCCAUGUAUGGGUAUUAUGGUAA | – | – | 211 nM | 32.8 nM |
| CUAGAAAGGACAGGAUAUCGGGAUCGAACACCCGACAUGAGGAUCACCCAUGUCGCAAAAGAUAGCGAGAAGGGUCGGACACAA | – | – | 45.8 nM | 14.1 nM |
| CUAGCAACAUGAGGAUCACCCAUGUAGGAUAUCGCUAUUGUAAUCAUGAAACAUGAUUACAAUAGCGAGAAGGACAUAUGCUAG | 6.44 nM | 9.28 nM | – | – |
| CUAGUAUAUCAGGAUAUGAUUUUGUGUAGUUGGUCAGAAGGGAUGACAUGAGGAUCACCCAUGUUAAGGGAUGA | 94.2 nM | 108 nM | – | – |
| CUAUAGAUAUCAGGAUAUCUAUUUCCUACAUGAGGAUCACCCAUGUAGAUGAUCACCCAUGUAAAGGAGAAGGGAUAUCUAUAG | – | – | 361 nM | 169 nM |
| CUAUGAGGAAUAGGAUAUUCGAUCAUGAGGAUAGAAGAAGGGUUACAUGAGGAUCACCCAUGUAUGCACAUGAGGAUCCCUUAG | 235 nM | 226 nM | – | – |
| CUAUUGGUAACAGGAUAUAUGAGUCCUACAUGAGGAUCACCCAUGUAGGUGAUCAAACAUGAUUAGUAGAAGGGUUACCAAUAG | – | – | 40.9 nM | 8.8 nM |
| CUCCUCCCGAAGGAUAUCCACGCCAACUUCGUAGGAGAAGGUCGGACAUGAGGAUCACCCAUGUGGCCAUGGUU | 18.5 nM | 40.3 nM | – | – |
| CUCGAGUGAGGAUAUAUACUUCCAUCAUUUGAGAGAGAAGUAUAGAAGGCACAUGAGGAUCACCCAUGUAUAAA | 47.5 nM | 69.7 nM | – | – |
| CUCGAGUUAGGAUAUUGAACGUAACAAGCGGGAACUCCCGCCAAGAAGGAACAUGAGGAUCACCCAUGUGAAAC | 21 nM | 21.3 nM | – | – |
| CUCGGACAUGAGGAUCACCCAUGUGAGGAUAUGAUGCGAUCGUCGAAAGACGAUAGCAUCAGAAGGUACAAAUG | 52 nM | 42.9 nM | – | – |
| CUCGGACAUGAGGAUCACCCAUGUGAGGAUAUGGUGCUAUCGUCAUUAGACGAUUGCGUUAGAAGGCACAAAUG | 41.5 nM | 54.6 nM | – | – |
| CUCGUGUCGGAGGAUAUCCAGCGCGAAAAUAAAGGAGAAGGCCGCACAUGAGGAUCACCCAUGUAACAUGGUCC | 56.2 nM | 76.4 nM | – | – |
| CUCGUUAUGUUAGGAUAUGAUGCAUCCCGAUAAUCAGAAGGAACAUGAGGAUCACCCAUGUGACAUUUGGUGAAAACAAGCCAA | 6.35 nM | 7.87 nM | – | – |
| CUCUUGUCAGGAUAUACGUACGCUUCGGCGGCGAGGAUCAUGUAGAAGGGACAUGAGGAUCACCCAUGUUAGAC | 41.6 nM | 44 nM | – | – |
| CUCUUGUCAGGAUAUCUUACAUAACAAUCGUAGUUACCAUUGGAGAAGGGACAUGAGGAUCACCCAUGUUAGCC | 23.8 nM | 46.5 nM | – | – |
| CUCUUGUGAGGAUAUCGAAGAAAAGAAAAGAAAGAAAAGAACGAGAAGGCACAUGAGGAUCACCCAUGUAAGAA | 57.2 nM | 171 nM | – | – |
| CUGAAUAGAGGAUAUUGUACUGCUGACAUGAGGAUCACCCAUGUAUGUUAACUCGGCCGUCGAGAAGGCUAACAUA | 42.8 nM | 26.7 nM | – | – |
| CUGAGCAAUCAAGGAUAUCACGUCGAUUAGACGUGAGAAGGUGAUCAUUACAUGAGGAUCACCCAUGUAUUACAUGGAGCUCAG | – | – | 1370 nM | 365 nM |
| CUGAGCAAUGUAGGAUAUCGACUGGAAUACAGUCGAGAAGGACAUGAGGAUCACCCAUGUCAAUGAGUGAAUAAUAAAGCUCAG | 20.7 nM | 118 nM | – | – |
